Data from ChEMBL document CHEMBL4765273 (Eur J Med Chem, 2020).
pIC50: −log10 of the molar value.

System: Influenza A virus
Assay: Antiviral activity against Influenza A virus (A/Duck/Guangdong/674/2014 (H5N6)) group-2 infected in chicken embryo fibroblast assessed as reduction in viral infection preincubated for 1 hrs followed by fibroblast infection and measured after 72 hrs by hemagglutination titre method
Type: functional, organism-based
Details: not given

First: CCC(CC)O[C@@H]1C=C(C(=O)O)C[C@H](NC/C=C/c2ccccc2OC)[C@H]1NC(C)=O
Second: CCC(CC)O[C@@H]1C=C(C(=O)O)C[C@H](NC(=O)c2ccccc2)[C@H]1NC(C)=O
The pIC50 of the first is higher: 5.51 for the first, under 5.00 for the second.

CCC(CC)O[C@@H]1C=C(C(=O)O)C[C@H](NS(=O)(=O)c2ccccc2)[C@H]1NC(C)=O and CCC(CC)O[C@@H]1C=C(C(=O)O)C[C@H](NS(=O)(=O)c2ccc(C)cc2)[C@H]1NC(C)=O cannot be ordered by pIC50: under 5.00 for the first, under 5.00 for the second.

CCC(CC)O[C@@H]1C=C(C(=O)O)C[C@H](N(Cc2ccsc2)Cc2ccsc2)[C@H]1NC(C)=O and CCC(CC)O[C@@H]1C=C(C(=O)O)C[C@H](NCc2cccc(C(F)(F)F)c2)[C@H]1NC(C)=O are within 0.2 log units of each other in pIC50: 5.52 for the first, 5.50 for the second.

First: CCC(CC)O[C@@H]1C=C(C(=O)O)C[C@H](NS(=O)(=O)c2ccc(-c3cccs3)cc2)[C@H]1NC(C)=O
Second: CCC(CC)O[C@@H]1C=C(C(=O)O)C[C@H](NC(=O)/C=C/c2ccc(F)cc2)[C@H]1NC(C)=O
The pIC50 of the first is higher: 5.62 for the first, under 5.00 for the second. The first is the more potent here.

With NC(=O)c1ncn([C@@H]2O[C@H](CO)[C@@H](O)[C@H]2O)n1 [RIBAVIRIN] the pIC50 was 5.18.

System: Influenza A virus
Assay: Antiviral activity against Influenza A virus (A/goose/Guangdong/SH7/2013(H5N1)) group-1 infected in chicken embryo fibroblast assessed as reduction in viral infection preincubated for 1 hrs followed by fibroblast infection and measured after 72 hrs by hemagglutination titre method
Type: functional, organism-based
Details: not given

Going from CCC(CC)O[C@@H]1C=C(C(=O)O)C[C@H](NC/C=C/c2ccccc2OC)[C@H]1NC(C)=O to CCC(CC)O[C@@H]1C=C(C(=O)O)C[C@H](NC(=O)c2ccccc2)[C@H]1NC(C)=O, the pIC50 falls from 5.92 to under 5.00. The first is the more potent here.

CCC(CC)O[C@@H]1C=C(C(=O)O)C[C@H](NS(=O)(=O)c2ccccc2)[C@H]1NC(C)=O and CCC(CC)O[C@@H]1C=C(C(=O)O)C[C@H](NS(=O)(=O)c2ccc(C)cc2)[C@H]1NC(C)=O cannot be ordered by pIC50: under 5.00 for the first, under 5.00 for the second.

CCC(CC)O[C@@H]1C=C(C(=O)O)C[C@H](N(Cc2ccsc2)Cc2ccsc2)[C@H]1NC(C)=O and CCC(CC)O[C@@H]1C=C(C(=O)O)C[C@H](NCc2cccc(C(F)(F)F)c2)[C@H]1NC(C)=O cannot be ordered by pIC50: under 5.00 for the first, under 5.00 for the second.

Going from CCC(CC)O[C@@H]1C=C(C(=O)O)C[C@H](NS(=O)(=O)c2ccc(-c3cccs3)cc2)[C@H]1NC(C)=O to CCC(CC)O[C@@H]1C=C(C(=O)O)C[C@H](NC(=O)/C=C/c2ccc(F)cc2)[C@H]1NC(C)=O, the pIC50 falls from 6.54 to under 5.00. The first is the more potent here.

NC(=O)c1ncn([C@@H]2O[C@H](CO)[C@@H](O)[C@H]2O)n1 [RIBAVIRIN] gave a pIC50 of 5.40.

System: Influenza A virus
Assay: Antiviral activity against Influenza A virus (A/chicken/Hebei/LZF/ 2014(H5N2)) group-2 infected in chicken embryo fibroblast assessed as reduction in viral infection preincubated for 1 hrs followed by fibroblast infection and measured after 72 hrs by hemagglutination titre method
Type: functional, organism-based
Details: not given

Compared with CCC(CC)O[C@@H]1C=C(C(=O)O)C[C@H](NC/C=C/c2ccccc2OC)[C@H]1NC(C)=O, CCC(CC)O[C@@H]1C=C(C(=O)O)C[C@H](NC(=O)c2ccccc2)[C@H]1NC(C)=O is lower in pIC50: 6.89 for the first, under 5.00 for the second.

CCC(CC)O[C@@H]1C=C(C(=O)O)C[C@H](NS(=O)(=O)c2ccccc2)[C@H]1NC(C)=O and CCC(CC)O[C@@H]1C=C(C(=O)O)C[C@H](NS(=O)(=O)c2ccc(C)cc2)[C@H]1NC(C)=O cannot be ordered by pIC50: under 5.00 for the first, under 5.00 for the second.

Going from CCC(CC)O[C@@H]1C=C(C(=O)O)C[C@H](N(Cc2ccsc2)Cc2ccsc2)[C@H]1NC(C)=O to CCC(CC)O[C@@H]1C=C(C(=O)O)C[C@H](NCc2cccc(C(F)(F)F)c2)[C@H]1NC(C)=O, the pIC50 falls from 6.82 to 6.47 (0.35 log units). The first is the more potent here.

Compared with CCC(CC)O[C@@H]1C=C(C(=O)O)C[C@H](NS(=O)(=O)c2ccc(-c3cccs3)cc2)[C@H]1NC(C)=O, CCC(CC)O[C@@H]1C=C(C(=O)O)C[C@H](NC(=O)/C=C/c2ccc(F)cc2)[C@H]1NC(C)=O is lower in pIC50: 7.10 for the first, under 5.00 for the second.

NC(=O)c1ncn([C@@H]2O[C@H](CO)[C@@H](O)[C@H]2O)n1 [RIBAVIRIN] gave a pIC50 of under 5.00.

System: not listed separately
Assay: Inhibition of Influenza A virus (A/goose/Jiangsu/1306/2014 (H5N8)) group-1 Neuraminidase N8 preincubated for 10 mins followed by MUNANA substrate addition and measured after 40 to 60 mins by fluorescence method
Details: not given
Procedure, shortened: (§1)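 Virus-derived NA was preincubated 10 min at 37°C with compound in MES buffer. Fluorogenic substrate was added and the reaction run for 40–60 min at 37°C, then stopped with glycine/NaOH. Fluorescence was read at ex 365 / em 460 nm with substrate blanks subtracted. IC50 was taken from percent-inhibition dose-response curves and reported as mean ± SD of three experiments.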

CCC(CC)O[C@@H]1C=C(C(=O)O)C[C@H](NC/C=C/c2ccccc2OC)[C@H]1NC(C)=O showed a pIC50 of 7.21.

System: not listed separately
Assay: Cytotoxicity against chicken embryo fibroblast assessed as reduction in cell viability after 48 hrs by CCK8 assay
Design: species or system Gallus gallus
Details: chicken embryo fibroblasts
Procedure, shortened: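 Chicken embryo fibroblasts (1×10^5 cells/mL) were cultured 24 h at 37°C, 5% CO2, washed with serum-free DMEM, then exposed to 2-fold serial compound dilutions in 1% FBS DMEM for 48 h. CCK-8 in 1% FBS DMEM was added for 90 min and absorbance read at 450 nm. CC50 was obtained by curve fitting. Blank and cell controls were included.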

CCC(CC)O[C@@H]1C=C(C(=O)O)C[C@H](NC/C=C/c2ccccc2OC)[C@H]1NC(C)=O and CCC(CC)O[C@@H]1C=C(C(=O)O)C[C@H](NC(=O)c2ccccc2)[C@H]1NC(C)=O cannot be ordered by CC50 at 48 h: over 200 µM for the first, over 200 µM for the second.

CCC(CC)O[C@@H]1C=C(C(=O)O)C[C@H](NS(=O)(=O)c2ccccc2)[C@H]1NC(C)=O and CCC(CC)O[C@@H]1C=C(C(=O)O)C[C@H](NS(=O)(=O)c2ccc(C)cc2)[C@H]1NC(C)=O cannot be ordered by CC50 at 48 h: over 200 µM for the first, over 200 µM for the second.

CCC(CC)O[C@@H]1C=C(C(=O)O)C[C@H](N(Cc2ccsc2)Cc2ccsc2)[C@H]1NC(C)=O and CCC(CC)O[C@@H]1C=C(C(=O)O)C[C@H](NCc2cccc(C(F)(F)F)c2)[C@H]1NC(C)=O cannot be ordered by CC50 at 48 h: over 200 µM for the first, over 200 µM for the second.

CCC(CC)O[C@@H]1C=C(C(=O)O)C[C@H](NS(=O)(=O)c2ccc(-c3cccs3)cc2)[C@H]1NC(C)=O and CCC(CC)O[C@@H]1C=C(C(=O)O)C[C@H](NC(=O)/C=C/c2ccc(F)cc2)[C@H]1NC(C)=O cannot be ordered by CC50 at 48 h: over 200 µM for the first, over 200 µM for the second.

Work on NC(=O)c1ncn([C@@H]2O[C@H](CO)[C@@H](O)[C@H]2O)n1 [RIBAVIRIN] yielded a CC50 at 48 h of over 200 µM.

System: not listed separately
Assay: Inhibition of Influenza A virus (A/goose/Guangdong/SH7/2013(H5N1)) group-1 Neuraminidase N1 preincubated for 10 mins followed by MUNANA substrate addition and measured after 40 to 60 mins by fluorescence method
Details: not given
Procedure, shortened: as §1

CCC(CC)O[C@@H]1C=C(C(=O)O)C[C@H](NC/C=C/c2ccccc2OC)[C@H]1NC(C)=O showed a pIC50 of 6.59.

System: Influenza A virus
Assay: Antiviral activity against Influenza A virus (A/goose/Jiangsu/1306/2014 (H5N8)) group-1 infected in chicken embryo fibroblast assessed as reduction in viral infection preincubated for 1 hrs followed by fibroblast infection and measured after 72 hrs by hemagglutination titre method
Type: functional, organism-based
Details: not given

Going from CCC(CC)O[C@@H]1C=C(C(=O)O)C[C@H](NC/C=C/c2ccccc2OC)[C@H]1NC(C)=O to CCC(CC)O[C@@H]1C=C(C(=O)O)C[C@H](NC(=O)c2ccccc2)[C@H]1NC(C)=O, the pIC50 falls from 7.05 to under 5.00. The first is the more potent here.

CCC(CC)O[C@@H]1C=C(C(=O)O)C[C@H](NS(=O)(=O)c2ccccc2)[C@H]1NC(C)=O and CCC(CC)O[C@@H]1C=C(C(=O)O)C[C@H](NS(=O)(=O)c2ccc(C)cc2)[C@H]1NC(C)=O are within 0.2 log units of each other in pIC50: 5.32 for the first, 5.51 for the second.

CCC(CC)O[C@@H]1C=C(C(=O)O)C[C@H](N(Cc2ccsc2)Cc2ccsc2)[C@H]1NC(C)=O and CCC(CC)O[C@@H]1C=C(C(=O)O)C[C@H](NCc2cccc(C(F)(F)F)c2)[C@H]1NC(C)=O are within 0.2 log units of each other in pIC50: 6.06 for the first, 6.12 for the second.

Compared with CCC(CC)O[C@@H]1C=C(C(=O)O)C[C@H](NS(=O)(=O)c2ccc(-c3cccs3)cc2)[C@H]1NC(C)=O, CCC(CC)O[C@@H]1C=C(C(=O)O)C[C@H](NC(=O)/C=C/c2ccc(F)cc2)[C@H]1NC(C)=O is 1.99 log units lower in pIC50: 7.28 for the first, 5.29 for the second. The first is the more potent here.

In the case of NC(=O)c1ncn([C@@H]2O[C@H](CO)[C@@H](O)[C@H]2O)n1 [RIBAVIRIN], the pIC50 was 5.71.

System: not listed separately
Assay: Inhibition of Influenza A virus (A/Duck/Guangdong/674/2014 (H5N6)) group-2 Neuraminidase N6 preincubated for 10 mins followed by MUNANA substrate addition and measured after 40 to 60 mins by fluorescence method
Details: not given
Procedure, shortened: as §1

In the case of CCC(CC)O[C@@H]1C=C(C(=O)O)C[C@H](NC/C=C/c2ccccc2OC)[C@H]1NC(C)=O, the pIC50 was 6.81.
